Yeast lifespan up: compounds extending yeast replicative lifespan, primary screen, S. cerevisiae, OD615; S. cerevisiae growth with nicotinamide; deaD strain in restrictive glucose medium; 130,000 tested, 0.68% active; inhibition of the nicotinamide effect, % at 10 µM;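 active = inhibition above a set limit, placed 3 SD over the median of all compounds, cut at about 26% in these data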
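Material: Modified budding yeast, DeaD strain | Medium: Restrictive glucose medium | Probe or stimulus: 1.5 mM nicotinamide | Dosing: Single dose 10 µM compound, 0.25% DMSO | Times: 48 h at 30 °C | Technique: OD615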
RAM inhibit: inhibitors of the yeast RAM network, primary screen, dse1pr::URA3 reporter, 5-FOA selection | S. cerevisiae dse1pr::URA3 reporter, 5-FOA growth OD615, 2 d; analog-sensitive cbk1-as2 kinase mutant strain | inhibition, % at 50 µM | 190,000 tested, 1.8% active | AID 868, 2007;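 active = inhibition above a set limit, 3 SD over mean compound inhibition, cut at about 8.4% in these data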;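 note: inhibition rescues growth on 5-FOA so higher OD means more RAM inhibition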
WT yeast gro inh: growth inhibition of WT strain, primary screen, mitochondrial fusion inhibitor project, WT and mutant strains, chemical genetic | mitochondrial fusion phenotypic screen | inhibition, % at 10 µM | 190,000 tested, 2.1% active; in the data active = inhibition above about 58%; tested in S. cerevisiae
BB579 growth dn: growth inhibitors of yeast BB579 in restrictive medium, primary screen, yeast lifespan-shortening project, S. cerevisiae; 140,000 tested, 0.51% active; inhibition, % at 10 µM; OD615, 48 h; AID 804, 2007;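 active = inhibition above a set limit, 3 SD over the mean compound inhibition, cut at about 44% in these data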
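controls = amphotericin B 10 µg/mL, positive | assay system = DeaD yeast strain BB579 | schedule = 48 h compound exposure at 30 °C after 4 h preincubation | detection = OD615 turbidity measurement | medium = restrictive CSMM-D medium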
Hits are given with their value; . = inactive; / = no result shown. An excerpt weighted towards active compounds, which were near 4.3% of everything screened.

SMILES	Yeast lifespan up	RAM inhibit	WT yeast gro inh	BB579 growth dn
CN(O)/C=c1/ccc2c(n1)C(=O)C=CC=2	.	.	.	97.4
O=C(c1ccc(Cl)cc1)C(Cn1cncn1)C(Sc1ccccc1)c1ccccc1 (centres undefined)	.	9.8	.	.
CC(NS(=O)(=O)c1ccc(Br)cc1)C(=O)NCc1ccco1 (centres undefined)	/	.	.	/
CN(C)/C=C(\C#N)C(=O)Nc1ccc(O)cc1F	/	.	.	/
Cc1c(C(=O)NN2CCCCC2)nn(-c2ccc(Cl)cc2Cl)c1-c1ccc(I)cc1	/	/	81.1	/
Cc1ccc(S(=O)(=O)Nc2ccc(N=Nc3ccc(O)cc3)cc2)cc1	.	11	71	.
Cc1ccccc1NC1=C(Cl)C(=O)OC1OC(=O)c1ccccc1C (centres undefined)	/	.	68	/
C=C(C)CN(CC)C(=O)CSc1nc(O)cc(=O)n1C1CCCC1	/	.	.	/
CCN(CC)C(=O)c1sc(NC(=O)C(C)C)c(C#N)c1C	/	.	.	/
Cc1ccc(NC(=O)c2oc3ccc(S(=O)(=O)N4CCOCC4)cc3c2C)c(C)c1	/	9.4	.	/
O=C(Nc1ccc2c(c1)Cc1ccccc1-2)c1cccnc1	/	.	.	/
C=C1C(=O)[C@@]23[C@H](O)C[C@@H]4C(C)(C)CC[C@H](O)[C@@]4(C)[C@@H]2CC[C@@H]1[C@H]3O	.	.	.	.
O=S(=O)(NCCC(c1ccc(F)cc1)c1ccco1)c1ccccc1 (centres undefined)	.	.	60	.
CCO[C@@H]1OC(C(=O)NCc2ccccc2)=C[C@H](c2ccc(Br)cc2)[C@H]1CCCO	/	.	.	/
Cc1cccc(-n2ncc3c(N(C)Cc4ccccc4)ncnc32)c1	/	/	70	/
Fc1ccc(-c2csc(N3CCC(c4ccccc4)C3)n2)cc1 (centres undefined)	.	.	.	.
CCn1c(=O)c2ccccc2n2c(SCC(=O)N3CCCc4ccccc43)nnc12	38.9	.	.	.
C#Cc1ccc([C@H]2C=C(C(=O)N3CCOCC3)O[C@@H](OCC)[C@@H]2CCCO)cc1	/	.	.	/
O=C(c1ccc(Cl)c(Cl)c1)c1cnc(Nc2ccccc2)s1	.	.	87	.
O=C(c1ccco1)N(CCC(c1ccccc1)c1ccco1)Cc1ccc(F)cc1 (centres undefined)	.	.	.	.
Cc1ccc(Cn2nnc3c(=O)n(CC(=O)NCc4ccccc4)cnc32)cc1	/	.	.	/
Cc1cc(C)cc(N(C(C)C(=O)NCc2ccc3c(c2)OCO3)S(C)(=O)=O)c1 (centres undefined)	/	.	.	/
Cc1cccc(NC(=S)N2CCCCC2)c1	.	.	.	.
O=C(CSc1nnc(COc2ccccc2)o1)N1CCOCC1	/	.	.	/
CC1CCN(C(=S)c2cn(Cc3ccccc3F)c3ccccc23)CC1	.	.	74	.
SMILES	Yeast lifespan up	RAM inhibit	WT yeast gro inh	BB579 growth dn
O=C(/C=C/c1ccco1)Nc1cccc(NC(=O)/C=C/c2ccco2)n1	.	.	59	.
O=C(NCc1ccccc1)C1=C[C@H](c2csc3ccccc23)C[C@H](OCCCCO)O1	/	10.8	.	/
Cc1ccc(NC(=O)CN(C)C2CCCCC2)cc1Br	/	.	.	/
CCCc1cc(C(=O)Cc2ccc(F)cc2)c(O)cc1O	.	.	82	92
Cc1ccc(C2CCN(C(=S)NC3CCCCC3)C2)cc1 (centres undefined)	/	.	66	/
Nn1c(Cc2cccc3ccccc23)nnc1SCCOc1ccc(Br)cc1	.	.	68	.
CCOc1ccc(S(=O)(=O)NCCC2=CCCCC2)c2ccccc12	.	11	.	.
Cc1cccc(CSCCNC(=S)Nc2ccccc2)c1	.	.	71	.
CC1(C)CC(=O)C(C(=O)Cc2ccccc2[N+](=O)[O-])C(=O)C1	58	.	.	.
O=C(NNC1=Nc2cccc3cccc1c23)c1ccc(Br)cc1	/	.	.	/
O=C(Nc1ccc(F)cc1)C(c1ccccc1)N1CCN(C(=O)c2ccco2)CC1 (centres undefined)	.	.	.	.
CCO[C@H]1OC(C(=O)Nc2ccccc2)=C[C@@H](c2ccc(C(F)(F)F)cc2)[C@@H]1CCCO	/	9.0	74.7	/
CCC(=O)N1CCN(c2ccccc2NC(=O)COc2cc(C)ccc2C(C)C)CC1	.	.	67	.
Clc1cccc(CSc2nnc(-c3sccc3-n3cccc3)o2)c1	.	8.9	.	.
CCOC(=O)c1cc(NC(=O)c2ccccc2)c(=O)oc1-c1ccccc1	.	9.5	.	.
Oc1c(Br)cc(Cl)cc1C=Nc1ccc(N2CCOCC2)cc1	/	.	.	/
COc1ccc(CNC(=O)c2csc(Cc3ccccc3)n2)cc1	.	.	.	.
Cc1ccc(NC(=O)CN2C(=O)N/C(=C/c3ccc(N4CCOCC4)cc3)C2=O)cc1	.	8.8	.	.
O=C(c1ccc(Br)cc1)c1sc(N2CCOCC2)nc1-c1ccccc1	/	9.4	.	/
O=C(Nc1ccc2c(c1)nc1n2CCN(Cc2ccccc2)C1)c1cccs1	.	.	63	.
COc1ccccc1/C=N\N=C(\N)c1ccccn1	.	.	.	.
CN(C)c1ccc(C=C(c2nnnn2-c2ccccc2)c2nnnn2-c2ccccc2)cc1	.	.	.	.
Cc1ccnc(SCc2cc(=O)c(OC(=O)c3ccc(S(=O)(=O)N(C)C)cc3)co2)n1	.	.	.	.
CC(C)c1ccccc1NC(=S)NN(Cc1ccccc1)c1ccccc1	.	.	62	.
CC(=O)N1c2ccc3ccccc3c2C(C)CC12CCCCC2 (centres undefined)	.	10	87	.
SMILES	Yeast lifespan up	RAM inhibit	WT yeast gro inh	BB579 growth dn
CCOC(=O)C1C(=O)NC(SCC(=O)OC)=C(C#N)C1c1ccccc1OCC (centres undefined)	.	.	.	.
COc1ccc(OC)c(S(=O)(=O)Nc2c(C)cccc2C)c1	/	.	.	/
CCCN(Cc1ccccc1)C(=S)Nc1ccc(SC(F)F)cc1	/	.	70	/
CCCCNC(=O)C1CCN(c2nc(OC)nc(OC)n2)CC1	/	.	.	.
Cc1ccc2cc(CN(Cc3cccs3)C(=O)c3ccco3)c3nnnn3c2c1C	.	.	58	.
C[C@H](N)c1nnc(SCc2c(Cl)cccc2Cl)o1	.	.	.	.
CC1=CC(=O)c2ccccc2C1=O	.	.	.	67.7
CC1(C)Cc2ccccc2-c2nnc(SCC(=O)Nc3ccc4c(c3)OCO4)n21	81	.	.	.
O=C1c2cccnc2C(=O)N1Cc1ccccc1	.	.	.	.
COc1cccc(OCC(=O)NNC(=S)Nc2ccc(Cl)cc2Cl)c1	/	.	.	/
O=C(COc1ccc(S(=O)(=O)NC2CCCCC2)cc1)NC1CCCC1	/	.	.	/
O=C(c1ccccc1)c1ccc(OCCn2cnc3ccccc3c2=O)cc1	.	.	.	.
Cc1ccc(CNC(=O)Cn2cccc2C(=O)c2ccccc2C)cc1	/	.	.	/
Cc1c(Cl)cccc1NC(=O)c1cc(-c2ccccc2O)n[nH]1	.	.	68	.
Oc1ccc(N=Nc2cccc(Cl)c2)cc1C=Nc1ccc(N2CCOCC2)cc1	.	.	.	79
Cc1ccccc1OCc1n(CC(=O)OC2CC(C)CCC2C(C)C)c2ccccc2[n+]1C (centres undefined)	/	.	62	/
CC(Sc1nnc(-c2ccccc2)c(-c2ccccc2)n1)C(=O)N1CCc2ccccc21 (centres undefined)	.	.	.	.
